# Laboratory results from ChEMBL document CHEMBL1129929, “Analogues of methotrexate in rheumatoid arthritis. 1. Effects of 10-deazaaminopterin analogues on type II collagen-induced arthritis in mice” (J Med Chem, 1997).
# How the values were obtained:
# [1] = test system: Mus musculus; experiment: Incidence of disease(mouse type II collagen arthritis) was scored as the percentage of animals within each experimental group that exhibited joint or limb inflammation on day 44 at intraperitoneal of dose 2.5 mg/kg; format: functional
# Outline: (§1)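 DBA/1 mice were immunized with bovine type II collagen (modified Courtenay method), with a collagen booster on day 21. Compounds were given ip starting 2 days before the first collagen challenge and every 2 days thereafter. Incidence was the percentage of animals per group with joint or limb inflammation, scored on days 23, 30, 37 and 44.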
# [2] = test system: Mus musculus; experiment: Incidence of disease(mouse type II collagen arthritis) was scored as the percentage of animals within each experimental group that exhibited joint or limb inflammation on day 30 at intraperitoneal of dose 2.5 mg/kg; format: functional; outline: as §1
# [3] = test system: Mus musculus; experiment: Tested for antiinflammatory activity on mouse type II collagen arthritis as Paw swelling* of all animals in each group on day 37 at intraperitoneal dose of 5 mg/kg; format: functional
# Outline: (§2)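 DBA/1 mice immunized with bovine type II collagen (Courtenay method, modified), antigen booster at day 21. Compounds given ip from 2 days before the first collagen challenge, then every 2 days. Hind paw dimensions (mm) measured for both limbs of all animals, expressed as mean ± SD. Eight mice per dose; untreated controls pooled from four experiments (48 animals).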
# [4] = test system: Mus musculus; experiment: Incidence of disease(mouse type II collagen arthritis) was scored as the percentage of animals within each experimental group that exhibited joint or limb inflammation on day 37 at intraperitoneal of dose 12 mg/kg; format: functional; outline: as §1
# [5] = test system: Mus musculus; experiment: Incidence of disease(mouse type II collagen arthritis) was scored as the percentage of animals within each experimental group that exhibited joint or limb inflammation on day 23 at intraperitoneal of dose 12 mg/kg; format: functional; outline: as §1
# [6] = test system: Mus musculus; experiment: Incidence of disease(mouse type II collagen arthritis) was scored as the percentage of animals within each experimental group that exhibited joint or limb inflammation on day 37 at intraperitoneal of dose 5 mg/kg; format: functional; outline: as §1
# [7] = test system: Mus musculus; experiment: Incidence of disease(mouse type II collagen arthritis) was scored as the percentage of animals within each experimental group that exhibited joint or limb inflammation on day 23 at intraperitoneal dose of 2.5 mg/kg; format: functional; outline: as §1
# [8] = test system: Mus musculus; experiment: Incidence of disease(mouse type II collagen arthritis) was scored as the percentage of animals within each experimental group that exhibited joint or limb inflammation on day 30 at intraperitoneal of dose 12 mg/kg; format: functional; outline: as §1
# [9] = test system: Mus musculus; experiment: Tested for antiinflammatory activity on mouse type II collagen arthritis as Paw swelling* of all animals in each group onn day 44 at intraperitoneal dose of 2.25 mg/kg; format: functional; outline: as §2
# [10] = test system: Mus musculus; experiment: Incidence of disease(mouse type II collagen arthritis) was scored as the percentage of animals within each experimental group that exhibited joint or limb inflammation on day 23 at intraperitoneal dose of 5 mg/kg; format: functional; outline: as §1
# [11] = Concentration required to inhibit the growth of chang liver cells; format: functional; details: Homo sapiens
# [12] = test system: L1210; experiment: Concentration required to inhibit the growth of L1210 cells; format: functional, cell-based; details: Mus musculus
# [13] = test system: Mus musculus; experiment: Incidence of disease(mouse type II collagen arthritis) was scored as the percentage of animals within each experimental group that exhibited joint or limb inflammation on day 37 at intraperitoneal of dose 1.25 mg/kg; format: functional; outline: as §1
# [14] = test system: Mus musculus; experiment: Incidence of disease(mouse type II collagen arthritis) was scored as the percentage of animals within each experimental group that exhibited joint or limb inflammation on day 37 at intraperitoneal of dose 2.5 mg/kg; format: functional; outline: as §1
# [15] = test system: Mus musculus; experiment: Tested for antiinflammatory activity on mouse type II collagen arthritis as Paw swelling* of all animals in each group on day 23 at intraperitoneal dose of 5 mg/kg; format: functional; outline: as §2
# [16] = test system: Mus musculus; experiment: Incidence of disease(mouse type II collagen arthritis) was scored as the percentage of animals within each experimental group that exhibited joint or limb inflammation on day 44 at intraperitoneal of dose 12 mg/kg; format: functional; outline: as §1
# [17] = test system: Mus musculus; experiment: Tested for antiinflammatory activity on mouse type II collagen arthritis as Paw swelling* of all animals in each group on day 30 at intraperitoneal dose of 12 mg/kg; format: functional; outline: as §2
# [18] = test system: Mus musculus; experiment: Tested for antiinflammatory activity on mouse type II collagen arthritis as Paw swelling* of all animals in each group on day 30 at intraperitoneal dose of 1.25 mg/kg; format: functional; outline: as §2
# [19] = test system: Mus musculus; experiment: Tested for antiinflammatory activity on mouse type II collagen arthritis as Paw swelling* of all animals in each group on day 23 at intraperitoneal dose of 2.25 mg/kg; format: functional; outline: as §2
# [20] = test system: Mus musculus; experiment: Tested for antiinflammatory activity on mouse type II collagen arthritis as Paw swelling* of all animals in each group on day 37 at intraperitoneal dose of 2.25 mg/kg; format: functional; outline: as §2
# [21] = test system: Mus musculus; experiment: Incidence of disease(mouse type II collagen arthritis) was scored as the percentage of animals within each experimental group that exhibited joint or limb inflammation on day 30 at intraperitoneal of dose 5 mg/kg; format: functional; outline: as §1
# [22] = test system: Mus musculus; experiment: Incidence of disease(mouse type II collagen arthritis) was scored as the percentage of animals within each experimental group that exhibited joint or limb inflammation on day 44 at intraperitoneal of dose 5 mg/kg; format: functional; outline: as §1
# [23] = test system: Mus musculus; experiment: Tested for antiinflammatory activity on mouse type II collagen arthritis as Paw swelling* of all animals in each group on day 37 at intraperitoneal dose of 12 mg/kg; format: functional; outline: as §2
# [24] = test system: Mus musculus; experiment: Tested for antiinflammatory activity on mouse type II collagen arthritis as Paw swelling* of all animals in each group on day 23 at intraperitoneal dose of 12 mg/kg; format: functional; outline: as §2
# [25] = test system: Mus musculus; experiment: Tested for antiinflammatory activity on mouse type II collagen arthritis as Paw swelling* of all animals in each group on day 30 at intraperitoneal dose of 5 mg/kg; format: functional; outline: as §2
# [26] = test system: Mus musculus; experiment: Incidence of disease(mouse type II collagen arthritis) was scored as the percentage of animals within each experimental group that exhibited joint or limb inflammation on day 30 at intraperitoneal of dose 1.25 mg/kg; format: functional; outline: as §1
# [27] = test system: Mus musculus; experiment: Incidence of disease(mouse type II collagen arthritis) was scored as the percentage of animals within each experimental group that exhibited joint or limb inflammation on day 44 at intraperitoneal of dose 1.25 mg/kg; format: functional; outline: as §1
# [28] = test system: Mus musculus; experiment: Tested for antiinflammatory activity on mouse type II collagen arthritis as Paw swelling* of all animals in each group on day 23 at intraperitoneal dose of 1.25 mg/kg; format: functional; outline: as §2
# [29] = test system: Mus musculus; experiment: Tested for antiinflammatory activity on mouse type II collagen arthritis as Paw swelling* of all animals in each group on day 44 at intraperitoneal dose of 12 mg/kg; format: functional; outline: as §2
# [30] = test system: Mus musculus; experiment: Tested for antiinflammatory activity on mouse type II collagen arthritis as Paw swelling* of all animals in each group on day 30 at intraperitoneal dose of 2.25 mg/kg; format: functional; outline: as §2
# [31] = test system: Mus musculus; experiment: Tested for antiinflammatory activity on mouse type II collagen arthritis as Paw swelling* of all animals in each group on day 44 at intraperitoneal dose of 5 mg/kg; format: functional; outline: as §2
# [32] = test system: Mus musculus; experiment: Incidence of disease(mouse type II collagen arthritis) was scored as the percentage of animals within each experimental group that exhibited joint or limb inflammation on day 23 at intraperitoneal dose of 1.25 mg/kg; format: functional; outline: as §1
# [33] = test system: Mus musculus; experiment: Tested for antiinflammatory activity on mouse type II collagen arthritis as Paw swelling* of all animals in each group on day 44 at intraperitoneal dose of 18 mg/kg; format: functional; outline: as §2
# [34] = test system: Mus musculus; experiment: Incidence of disease(mouse type II collagen arthritis) was scored as the percentage of animals within each experimental group that exhibited joint or limb inflammation on day 37 at intraperitoneal of dose 18 mg/kg; format: functional; outline: as §1
# [35] = test system: Mus musculus; experiment: Tested for antiinflammatory activity on mouse type II collagen arthritis as Paw swelling* of all animals in each group on day 30 at intraperitoneal dose of 18 mg/kg; format: functional; outline: as §2
# [36] = test system: Mus musculus; experiment: Incidence of disease(mouse type II collagen arthritis) was scored as the percentage of animals within each experimental group that exhibited joint or limb inflammation on day 44 at intraperitoneal of dose 18 mg/kg; format: functional; outline: as §1
# [37] = test system: Mus musculus; experiment: Tested for antiinflammatory activity on mouse type II collagen arthritis as Paw swelling* of all animals in each group on day 37 at intraperitoneal dose of 18 mg/kg; format: functional; outline: as §2
# [38] = test system: Mus musculus; experiment: Incidence of disease(mouse type II collagen arthritis) was scored as the percentage of animals within each experimental group that exhibited joint or limb inflammation on day 30 at intraperitoneal of dose 18 mg/kg; format: functional; outline: as §1
# [39] = test system: Mus musculus; experiment: Tested for antiinflammatory activity on mouse type II collagen arthritis as Paw swelling* of all animals in each group on day 23 at intraperitoneal dose of 18 mg/kg; format: functional; outline: as §2
# [40] = test system: Mus musculus; experiment: Incidence of disease(mouse type II collagen arthritis) was scored as the percentage of animals within each experimental group that exhibited joint or limb inflammation on day 23 at intraperitoneal dose of 18 mg/kg; format: functional; outline: as §1
smiles,measurement,setting,value
CCC(Cc1cnc2nc(N)nc(N)c2n1)c1ccc(C(=O)NC(CCC(=O)O)C(=O)O)cn1 (stereo not given),Animals,[1],75%
same,Animals,[2],25%
same,Paw swelling,[3],2.56 mm
same,Animals,[4],88%
same,Animals,[5],12%
same,Animals,[6],75%
same,Animals,[7],0%
same,Animals,[8],25%
same,Paw swelling,[9],2.75 mm
same,Animals,[10],12%
same,IC50,[11],35 nM
same,IC50,[12],268 nM
same,Animals,[13],75%
same,Animals,[14],75%
same,Paw swelling,[15],2.15 mm
same,Animals,[16],100%
same,Paw swelling,[17],2.2 mm
same,Paw swelling,[18],2.24 mm
same,Paw swelling,[19],2.15 mm
same,Paw swelling,[20],2.75 mm
same,Animals,[21],63%
same,Animals,[22],88%
same,Paw swelling,[23],2.59 mm
same,Paw swelling,[24],2.21 mm
same,Paw swelling,[25],2.32 mm
same,Animals,[26],38%
same,Animals,[27],100%
same,Paw swelling,[28],2.17 mm
same,Paw swelling,[29],2.86 mm
same,Paw swelling,[30],2.18 mm
same,Paw swelling,[31],3.09 mm
same,Animals,[32],12%
Nc1nc(N)c2nc(CCc3ccc(C(=O)NC(CCC(=O)O)C(=O)O)s3)cnc2n1 (stereo not given),Paw swelling,[33],2.38 mm
same,Animals,[4],50%
same,Animals,[5],0%
same,Animals,[8],0%
same,Animals,[34],38%
same,IC50,[11],3.1 nM
same,IC50,[12],8.1 nM
same,Paw swelling,[35],2.16 mm
same,Animals,[36],25%
same,Animals,[16],50%
same,Paw swelling,[37],2.26 mm
same,Animals,[38],0%
same,Paw swelling,[17],2.15 mm
same,Paw swelling,[39],2.14 mm
same,Paw swelling,[23],2.28 mm
same,Paw swelling,[24],2.15 mm
same,Paw swelling,[29],2.58 mm
same,Animals,[40],0%
